Assay outcomes deposited in PubChem by several laboratories.
Rows were chosen to be rich in hits. Some 2.9% of all compounds tested hit in one or more screens of this group.
MT stabilizer: microtubule stabilizers in HeLa cells; HeLa tubulin immunostaining HCS, 24 h; share of cells brighter than vehicle mean+2SD; % tubulin-high responders, % at 10 µM; 0.83% of 200,000 active; AID 2205;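 active = plate Z-score above 3 for both tubulin-high and condensed-nucleus cell shares, with cell loss under 80%, at 10 µM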;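 also: anti alpha tubulin signal scored within the nucleus-defined area of each cell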
b-catenin transl: alters nuclear translocation of beta-catenin in HeLa cells; immunofluorescence imaging; nuclear translocation activity, % at 5 µM; 0.3% of 190,000 active; AID 1665;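 active = nuclear translocation activity above 50% at 5 µM, with a well cell count of 50 or more; inconclusive = wells under 50 cells across six images, flagged as toxic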;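 also: per-cell ratio of nuclear to cytoplasmic median beta-catenin stain intensity; plate controls were DMSO negative control for no effect and GSK-3 inhibitor IX positive control for full effect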
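Test system: human HeLa cell line; Doses: 5 µM primary, 0.02–20 µM confirmation; Incubation: 24 h compound exposure, 37°C; Detection: beta-catenin immunofluorescence imaging with DAPI; Read-out: beta-catenin nuclear/cytoplasmic ratio, % activation.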
Autophagy mod: alters autophagy in cells; MEF GFP-LC3 puncta imaging; test concentration mostly 10 µM; calls only at 10 µM (by protocol); 0.98% of 190,000 active; AID 463193;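 active = percentage of spot-positive cells more than 3 SD above its plate mean, without a fluorescence outlier flag or 80% toxicity; inconclusive = no clear call, values can overlap the other calls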;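 also: spot-positive cell cutoff set from DMSO-treated cells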
Wee1 stabilizer: inhibitors of human Wee1 degradation | AID 1321 | reporter increase, % at 5 µM | HeLa Luc-Wee1K328M stability, luciferase luminescence; 100% = proteasome inhibitor MG132 effect | 1.2% of 220,000 active | P30291;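 active = activation above the mean of all tested compounds plus 3 SD, set per screening run, cut at about 8.8% in these data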;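 also: cells exposed to compound for 20 h before luminescence read; 0% = DMSO alone and 100% = MG132 at 30 µM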
Target sequence (P30291 whole entry K328M): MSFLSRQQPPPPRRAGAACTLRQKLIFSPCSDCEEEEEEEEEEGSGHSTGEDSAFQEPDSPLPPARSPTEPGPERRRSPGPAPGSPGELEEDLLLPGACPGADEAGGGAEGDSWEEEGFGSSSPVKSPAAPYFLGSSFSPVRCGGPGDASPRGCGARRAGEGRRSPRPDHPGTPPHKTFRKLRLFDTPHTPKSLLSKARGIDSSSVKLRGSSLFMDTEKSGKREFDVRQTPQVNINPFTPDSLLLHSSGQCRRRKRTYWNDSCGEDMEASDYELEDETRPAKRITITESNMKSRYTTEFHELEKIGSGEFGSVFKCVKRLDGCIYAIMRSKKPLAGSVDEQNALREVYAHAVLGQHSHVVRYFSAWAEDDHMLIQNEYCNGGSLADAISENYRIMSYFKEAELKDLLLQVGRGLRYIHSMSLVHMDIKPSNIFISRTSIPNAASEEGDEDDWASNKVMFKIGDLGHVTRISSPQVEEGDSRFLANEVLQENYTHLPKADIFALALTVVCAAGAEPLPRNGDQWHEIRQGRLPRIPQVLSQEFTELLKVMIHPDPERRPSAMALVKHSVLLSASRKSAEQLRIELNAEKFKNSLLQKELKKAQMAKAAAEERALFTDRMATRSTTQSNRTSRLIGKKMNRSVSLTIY
Insulin prom up: MIN6 insulin promoter up-regulation; AID 1625; MIN6 insulin promoter-GFP reporter, high-content imaging; stronger effect = higher value; 0.3% of 190,000 active; z-score at 5 µM;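 active = z-score above 3 at 5 µM with at least 500 cells counted in the well; inconclusive = wells under 500 cells, flagged as cytotoxic or low count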
Wee1 stab conf: human Wee1 degradation inhibition, confirmation; shares compounds with Wee1 stabilizer; HeLa Luc-Wee1K328M degradation, luminescence; vehicle 0%, proteasome-blocked wells 100%; activation, % at 5 µM; 4% of 1,100 active; in the data active = activation above about 8.9%
An asterisk follows results filed as active; i = inactive; ? = inconclusive; . = no result shown.

SMILES	MT stabilizer	b-catenin transl	Autophagy mod	Wee1 stabilizer	Insulin prom up	Wee1 stab conf
COc1ccc(/C=C/C(=O)O/N=C(\N)c2ccccc2)cc1OC	3	0	i	17*	-0.28	0
COc1ccc2nc(N3C(=O)CNC3=S)sc2c1	.	1	.	-2	.	.
CCOC(=O)c1ccccc1NC(=S)N1CC(C)CC(C)C1 (stereo not given)	3	-1	i	15*	-0.09	2
O=C(Nc1ccc(Cl)cc1)NC1CCCCC1	3	1	i	11*	-0.34	6
N#Cc1cccc(NC(=O)CSc2nnc(-c3n[nH]c4ccccc34)o2)c1	4	0	i	22*	-0.23	3
Cc1cc(O)c(NC(=O)c2cc([N+](=O)[O-])ccc2Cl)cc1C	3	0	i	45*	0.31	4
COc1cccc(/C=N/NC(=O)c2cc3c(OC)cccc3[nH]2)c1OC	9	-2	i	0	0	.
O=[N+]([O-])/C=C/c1c(OCc2ccccc2)ccc2ccccc12	3	-2	i	-2	.	.
N#CC(C#N)=Cc1cccn1-c1ccc(S(N)(=O)=O)cc1	3	0	i	5	1	.
CN(C)c1ccc(-c2nnc(-c3cccs3)o2)cc1	5	-1	i	15*	1.2	-1
COc1cc(/C=N/N=C(/C(=O)c2ccccc2)c2ccccc2)cc(OC)c1O	4	5	i	12*	-0.62	0
Cc1cc(C)c2c(N)c(C(=O)C(C)(C)C)sc2n1	2	-1	i	13*	-1.6	-1
CN1CCc2c(sc3c2C(=O)NC(c2ccco2)N3)C1 (stereo not given)	4	-3	i	-3	1.4	.
O=C(Nc1ccc(S(=O)(=O)Nc2nccs2)cc1)c1cnc(Cl)c(Cl)c1	.	1	.	19*	1.2	0
COCCOC(=O)c1c(C)oc2ccc(OCc3ccccc3)cc12	2	2	i	14*	0.63	0
Cc1ccc(F)c(NC(=O)c2ccc(Cn3cc(Cl)cn3)cc2)c1	4	1	i	12*	1.3	1
Cc1cc2nc(-c3cccc(NC(=O)c4ccc(Br)o4)c3C)oc2cc1C	4	0	i	14*	0.17	0
CCC1OC2(C)OC(=N)C1(C#N)C(C#N)(C#N)C2c1ccccc1 (stereo not given)	3	-1	i	0	0.07	.
CCOC(=O)c1c2n(c3ccc(O)cc13)CCC2	2	-2	i	11*	-0.19	-1
COc1ccc(/C=N/N=C(\N)c2nonc2N)cc1OC	6	.	i	11*	0.55	0
COc1ccc(C(=O)COc2ccc(F)cc2)c(O)c1	.	-1	.	18*	-0.19	1
COc1ccc(C2=NN(C(=O)CN3CCCCC3)C(c3ccc(OC)cc3)C2)cc1 (stereo not given)	.	0	.	13*	0.64	3
COC(=O)c1ccc(Oc2cc(C)nc(Cl)n2)cc1	3	0	i	1	0.36	.
Cc1ccc(NC(=O)COc2ccccc2C=O)cc1Cl	5	-1	i	16*	0.26	1
O=C(CSc1cccc(C(F)(F)F)c1)Nc1cc(S(=O)(=O)N2CCCC2)ccc1Cl	3	-4	i	-2	-0.06	.
SMILES	MT stabilizer	b-catenin transl	Autophagy mod	Wee1 stabilizer	Insulin prom up	Wee1 stab conf
CCN1C(=O)C(F)(CC)C(=O)c2ccccc21 (stereo not given)	7	2	i	-2	-0.34	.
CCCc1ccc(OC(=O)c2ccc(O)cc2Cl)cc1	4	3	i	2	-0.54	.
CC(=O)c1cccc(N(C(=O)CNC(=O)c2ccco2)C(C(=O)NCc2ccco2)c2ccccc2)c1 (stereo not given)	5	-2	i	19*	-0.61	-3
Cc1ccc(NC(=O)C2CCN(S(=O)(=O)c3cnc[nH]3)CC2)nc1	6	-1	i	-2	0.59	.
COCCn1cc(C(=O)NCCCN2CCC(C)CC2)c2c3ccccc3n(C)c2c1=O	3	1	i	14*	-0.21	1
Cc1ccc(CNCC(=O)Nc2ccc(N3CCOCC3)cc2)cc1	.	0	.	3	-0.15	.
CCOc1cc(/C=C2\C(=O)ON=C2C)ccc1OCc1ccccc1	4	0	i	18*	0.29	1
CCOc1cc(N2CCOCC2)c(OCC)cc1NC(=O)CCS(=O)(=O)c1ccc(Cl)cc1	3	-4	i	1	-0.02	.
CC(=O)NC1=NN(C(C)=O)C(c2ccc(C(C)C)cc2)S1 (stereo not given)	3	0	i	24*	0.37	1
O=C1C2=C(C(c3ccccc3)=NCCN2)C(c2cccc([N+](=O)[O-])c2)N1c1ccccc1 (stereo not given)	3	-1	i	-2	0	.
O=C(O)C1Cc2ccccc2CN1C(=O)CCl (stereo not given)	3	-4	i	-1	-0.5	.
CC(C)c1nnc(SCC(=O)NCc2ccc3c(c2)OCO3)n1C	5	-3	i	12*	1	-1
Fc1cccc(CSc2nc3ncc(Cl)cc3[nH]2)c1	.	-1	.	11*	0.75	-2
CCCSc1nc2cc(C)c(C)cc2n1CC(C)O (stereo not given)	3	1	i	1	0.41	.
CNc1nc(-c2ccc3c(c2)CCN3C(=O)c2ccccc2F)cs1	2	1	i	11*	-1.4	7
COc1cccc(-c2c(C#N)c(N)nc3c2c(=O)nc2sccn23)c1	2	-8	i	-3	0.02	.
CCCOc1ccc(-c2nnc(-c3cccs3)o2)cc1	3	-1	i	1	.	.
Cc1ccc(NC(=S)NC(C)(C)C)c([N+](=O)[O-])c1	.	0	.	5	-0.22	.
O=C(NCc1ccc(F)cc1)c1ccccc1OCc1ccccc1	2	.	i	20*	-0.87	1
COc1ccc(C=O)cc1OS(=O)(=O)c1ccc(NC(C)=O)cc1	8	2	i	1	-0.38	.
Cc1ccc2c(c1)N(C(C)C(=O)NCCc1ccccc1)C(=O)CO2 (stereo not given)	3	-2	i	12*	0.2	0
CCOC(=O)Cc1c(C)nc2c(-c3ccccc3)c(C)[nH]n2c1=O	3	.	i	1	.	.
CC(C)C1OC2(C)OC(=N)C1(C#N)C(C#N)(C#N)C2c1ccccc1 (stereo not given)	8	0	i	17*	-0.91	-2
CCCCCCN(C(=O)CCCCCN1C(=O)NC(c2ccccc2)C(C(=O)OCc2ccccc2)=C1C)C(C(=O)NCCCC)c1ccc(OCC(=O)OC)c(C(=O)OC)c1 (stereo not given)	.	0	.	.	.	.
CCOC(=O)c1c(C)[nH]c(C(=O)N/N=C\c2ccccc2O)c1C	10	19	i	12*	-3.4	9
CCOC(=O)c1c(-c2ccccc2)oc2ccc(OC(C)=O)cc12	4	0	i	13*	0.04	-4
CCOC(=O)c1ccc(N2C(=O)C(O)=C(C(C)=O)C2c2ccccc2)cc1 (stereo not given)	2	0	i	-1	.	.
O=C(Nc1ccc(OC(F)(F)F)cc1)Nc1cccc([N+](=O)[O-])c1	7	47	i	17*	-4.6	2
CC(C)CN(C(=O)COC(=O)CNC(=O)c1ccccc1F)C1CCS(=O)(=O)C1 (stereo not given)	3	-1	i	-3	0.17	.
